Test results reported in ChEMBL document CHEMBL1275350, “First in class, potent, and orally bioavailable NADPH oxidase isoform 4 (Nox4) inhibitors for the treatment of idiopathic pulmonary fibrosis” (J Med Chem, 2010).

What was measured:
[1] = Intrinsic clearance in human liver microsomes assessed as per mg of protein at 0.5 uM; type: ADME, Microsome
Method in brief: (§1)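 Phase I stability assay in pooled liver microsomes (human: male and female; rat: male Sprague-Dawley). Microsomes at 0.5 mg/mL final in 0.1 M phosphate pH 7.4. Compound 0.5 μM final, 0.25% DMSO. Preincubated at 37 °C, reaction started with 1 mM NADPH. Sampled at 0, 5, 15, 30 and 45 min, with a 45 min minus-NADPH control. Methanol quench with internal standard, LC/MS-MS, intrinsic clearance calculated.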

NADPH oxidase 4 = molecular target: T1, NADPH oxidase 4 (Homo sapiens, UniProt Q9NPH5); assay: Inhibition of human NOX4 overexpressed in T-REx-293 cell membrane assessed as ROS production by cell free assay in presence of NADPH; settings: in the assay text read “T-REx-293 cell membrane” for “human PMN cell membrane”
T1 sequence (Q9NPH5 whole entry): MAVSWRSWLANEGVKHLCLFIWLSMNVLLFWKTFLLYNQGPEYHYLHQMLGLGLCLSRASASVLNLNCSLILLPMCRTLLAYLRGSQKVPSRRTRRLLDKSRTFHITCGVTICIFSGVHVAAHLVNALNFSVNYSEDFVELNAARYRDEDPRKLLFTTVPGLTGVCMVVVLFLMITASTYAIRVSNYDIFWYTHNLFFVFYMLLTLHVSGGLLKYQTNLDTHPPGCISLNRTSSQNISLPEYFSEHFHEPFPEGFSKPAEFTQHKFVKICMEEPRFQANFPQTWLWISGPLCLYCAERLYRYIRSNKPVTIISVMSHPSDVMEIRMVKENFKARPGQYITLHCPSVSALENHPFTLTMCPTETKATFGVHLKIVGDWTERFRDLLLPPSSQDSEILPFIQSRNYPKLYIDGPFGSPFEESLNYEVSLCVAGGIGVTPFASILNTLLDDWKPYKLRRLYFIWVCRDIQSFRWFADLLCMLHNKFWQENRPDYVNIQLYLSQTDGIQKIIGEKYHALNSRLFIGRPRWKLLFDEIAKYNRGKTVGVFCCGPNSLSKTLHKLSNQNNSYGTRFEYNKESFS
Method in brief: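 hNOX4 T-REx-293 cells induced with tetracycline (1 μg/mL, 24 h), sonicated in sucrose/NaCl/EGTA PBS buffer pH 7.4, membranes taken from a sucrose gradient. NADPH-triggered ROS measured by Amplex Red/HRP in PBS, with compound at 1 nM–100 μM, 20 min at 37 °C. Ki by Cheng-Prusoff from ≥3 triplicate experiments.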

[2] = Cmax in Sprague-Dawley rat at 5 mg/kg, iv; type: ADME, organism-based; set-up: dose 5 mg/kg, route intravenous; settings: in vivo
Method in brief: (§2)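 Parallel design with six male rats: three given 5 mg/kg iv in EDPW (10% EtOH, 10% DMA, 30% PG, 50% water), three given 10 mg/kg orally in aqueous 0.5% CMC with 0.25% Tween 20. Carotid cannula blood sampled up to 24 h. Plasma levels by LC/MS/MS (LLOQ 1.00 ng/mL). Noncompartmental analysis.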

[3] = Clearance in Sprague-Dawley rat at 5 mg/kg, iv; type: ADME, organism-based; set-up: dose 5 mg/kg, route intravenous; settings: in vivo; method in brief: as §2
[4] = Clearance in Sprague-Dawley rat at 10 mg/kg, po; type: ADME, organism-based; set-up: dose 10 mg/kg, route oral; settings: in vivo; method in brief: as §2
[5] = Permeability across human Caco-2 cell membrane at 10 uM after 2 hrs; type: ADME, cell-based
Method in brief: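 Caco-2 monolayers grown 20 days in DMEM, used when TEER >800 Ω·cm2. Dosed at 10 μM final in HBSS pH 6.5 with 1% DMSO, apical-to-basolateral and basolateral-to-apical. Incubated 2 h at 37 °C, both compartments sampled, LC-MS/MS with five-point calibration. Papp = (dQ/dt)/(C0A).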

[6] = Cmax in Sprague-Dawley rat at 10 mg/kg, po; type: ADME, organism-based; set-up: dose 10 mg/kg, route oral; settings: in vivo; method in brief: as §2
[7] = Half life in Sprague-Dawley rat at 10 mg/kg, po; type: ADME, organism-based; set-up: dose 10 mg/kg, route oral; settings: in vivo; method in brief: as §2
[8] = Volume of distribution at steady state in Sprague-Dawley rat at 5 mg/kg, iv; type: ADME, organism-based; set-up: dose 5 mg/kg, route intravenous; settings: in vivo, read-out: Vdss
Method in brief: (§3)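 Parallel design in male rats, three per group. Group 1: 5 mg/kg iv in EDPW (10% EtOH, 10% DMA, 30% PG, 50% water). Group 2: 10 mg/kg oral in aqueous 0.5% CMC with 0.25% Tween 20. Carotid cannula blood drawn up to 24 h. Plasma measured by LC/MS/MS (LLOQ 1.00 ng/mL), noncompartmental analysis.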

[9] = Intrinsic clearance in Sprague-Dawley rat liver microsomes assessed per mg of protein at 0.5 uM; type: ADME, Microsome; method in brief: as §1
[10] = AUC (infinity) in Sprague-Dawley rat at 5 mg/kg, iv; type: ADME, organism-based; set-up: time infinity, dose 5 mg/kg, route intravenous; settings: plasma; method in brief: as §2
[11] = AUC (infinity) in Sprague-Dawley rat at 10 mg/kg, po; type: ADME, organism-based; set-up: time infinity, dose 10 mg/kg, route oral; settings: plasma; method in brief: as §2
[12] = Oral bioavailability in Sprague-Dawley rat at 10 mg/kg; type: ADME, organism-based; settings: in vivo; method in brief: as §3
[13] = Tmax in Sprague-Dawley rat at 10 mg/kg, po; type: ADME, organism-based; set-up: dose 10 mg/kg, route oral; settings: in vivo; method in brief: as §3
[14] = Half life in Sprague-Dawley rat at 5 mg/kg, iv; type: ADME, organism-based; set-up: dose 5 mg/kg, route intravenous; settings: in vivo; method in brief: as §2
Cytochrome P450 2C9 = Cytochrome P450 2C9 (Homo sapiens, UniProt P11712); assay: Inhibition of human CYP2C9; type: ADME
Method in brief: (§4)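 Recombinant human CYP isoforms with isoform-specific probe substrates and NADPH. Compound at 0.1–25 μM, final DMSO 0.3%. Metabolites measured by mass spectrometry, except CYP1A2, which used a fluorescent metabolite. IC50 derived from the decrease in metabolite formation compared with vehicle control.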

Cytochrome P450 2C19 = Cytochrome P450 2C19 (Homo sapiens, UniProt P33261); assay: Inhibition of human CYP2C19; type: ADME; method in brief: as §4
Cytochrome P450 3A4 = Cytochrome P450 3A4 (Homo sapiens, UniProt P08684); assay: Inhibition of human CYP3A4; type: ADME; method in brief: as §4
Cytochrome P450 2C8 = Cytochrome P450 2C8 (Homo sapiens, UniProt P10632); assay: Inhibition of human CYP2C8; type: ADME; method in brief: as §4
[15] = Half life in Sprague-Dawley rat at 5 mg/kg, sc; type: ADME, organism-based; set-up: dose 5 mg/kg, route subcutaneous; settings: in vivo
[16] = AUC (infinity) in Sprague-Dawley rat at 5 mg/kg, sc; type: ADME, organism-based; set-up: time infinity, dose 5 mg/kg, route subcutaneous; settings: plasma
NADPH oxidase 2 = NADPH oxidase 2 (Homo sapiens, UniProt P04839); assay: Inhibition of human NOX2 overexpressed in […] cell membrane assessed as ROS production by cell free assay in presence of NADPH
Method in brief: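 Nox2 source: membranes from human polymorphonuclear cells, sonicated and collected at the 17/40% sucrose interface. ROS read by Amplex Red/HRP in PBS after NADPH addition, with compound at 1 nM–100 μM for 20 min at 37 °C. Background taken without membranes or agonist. Ki via Cheng-Prusoff, mean of ≥3 experiments in triplicate.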

[17] = Half life in Sprague-Dawley rat at 1 mg/kg, iv; type: ADME, organism-based; set-up: dose 1 mg/kg, route intravenous; settings: in vivo
[18] = Cmax in Sprague-Dawley rat at 1 mg/kg, iv; type: ADME, organism-based; set-up: dose 1 mg/kg, route intravenous; settings: in vivo
[19] = Tmax in Sprague-Dawley rat at 1 mg/kg, iv; type: ADME, organism-based; set-up: dose 1 mg/kg, route intravenous; settings: in vivo
[20] = Clearance in Sprague-Dawley rat at 1 mg/kg, iv; type: ADME, organism-based; set-up: dose 1 mg/kg, route intravenous; settings: in vivo
[21] = AUC (infinity) in Sprague-Dawley rat at 1 mg/kg, iv; type: ADME, organism-based; set-up: time infinity, dose 1 mg/kg, route intravenous; settings: plasma
[22] = Volume of distribution at steady state in Sprague-Dawley rat at 1 mg/kg, iv; type: ADME, organism-based; set-up: dose 1 mg/kg, route intravenous; settings: in vivo, read-out: Vdss
[23] = Cmax in Sprague-Dawley rat at 5 mg/kg, sc; type: ADME, organism-based; set-up: dose 5 mg/kg, route subcutaneous; settings: in vivo
[24] = molecular target: Xanthine dehydrogenase/oxidase (Homo sapiens, UniProt P47989); assay: Inhibition of xanthine oxidase by in vitro enzymatic assay in presence of xanthine
Method in brief: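 Cell-free Amplex Red read-out: xanthine oxidase incubated in PBS with Amplex Red, HRP and cofactors; ROS production started by adding xanthine. Compound at rising concentrations from 1 nM to 100 μM, 20 min at 37 °C, then read on a plate reader. Background taken without enzyme or without agonist. Ki by Cheng-Prusoff, mean of at least three experiments run in triplicate.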

[25] = Bioavailability in Sprague-Dawley rat at 5 mg/kg, sc; type: ADME, organism-based; settings: in vivo
[26] = Tmax in Sprague-Dawley rat at 5 mg/kg, sc; type: ADME, organism-based; set-up: dose 5 mg/kg, route subcutaneous; settings: in vivo
Rattus norvegicus = assay: Hepatic blood flow in Sprague-Dawley rat at 5 mg/kg, iv; type: ADME, organism-based, Liver; set-up: dose 5 mg/kg, route intravenous; settings: in vivo

Sequence of Cytochrome P450 2C9 (P11712 whole entry, canonical isoform): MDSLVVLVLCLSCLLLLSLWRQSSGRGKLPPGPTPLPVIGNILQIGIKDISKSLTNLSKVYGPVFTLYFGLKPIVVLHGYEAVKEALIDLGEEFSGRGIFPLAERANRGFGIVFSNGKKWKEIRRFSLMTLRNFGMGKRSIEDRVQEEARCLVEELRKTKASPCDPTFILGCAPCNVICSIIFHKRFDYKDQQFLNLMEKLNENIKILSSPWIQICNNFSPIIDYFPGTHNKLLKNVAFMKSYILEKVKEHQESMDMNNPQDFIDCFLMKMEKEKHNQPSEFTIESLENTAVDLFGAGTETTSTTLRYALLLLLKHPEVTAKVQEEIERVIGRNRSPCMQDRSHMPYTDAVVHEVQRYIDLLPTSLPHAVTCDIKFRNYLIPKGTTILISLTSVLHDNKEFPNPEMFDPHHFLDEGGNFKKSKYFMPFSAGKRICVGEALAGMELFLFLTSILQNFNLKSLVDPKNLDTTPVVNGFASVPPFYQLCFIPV
Sequence of Cytochrome P450 2C19 (P33261 whole entry): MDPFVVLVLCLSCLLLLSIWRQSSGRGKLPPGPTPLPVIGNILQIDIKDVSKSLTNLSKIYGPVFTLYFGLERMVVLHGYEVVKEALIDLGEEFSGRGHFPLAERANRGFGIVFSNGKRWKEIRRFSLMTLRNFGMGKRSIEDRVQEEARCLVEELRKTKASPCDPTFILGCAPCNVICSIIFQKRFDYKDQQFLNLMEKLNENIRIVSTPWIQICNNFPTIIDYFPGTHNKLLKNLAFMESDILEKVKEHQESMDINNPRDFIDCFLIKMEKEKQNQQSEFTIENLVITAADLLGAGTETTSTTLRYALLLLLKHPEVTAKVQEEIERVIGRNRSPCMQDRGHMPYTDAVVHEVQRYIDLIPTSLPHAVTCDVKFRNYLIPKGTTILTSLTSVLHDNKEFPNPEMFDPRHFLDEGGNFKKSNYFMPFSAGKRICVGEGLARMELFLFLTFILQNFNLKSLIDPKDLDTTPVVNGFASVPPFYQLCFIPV
Sequence of Cytochrome P450 3A4 (P08684 whole entry): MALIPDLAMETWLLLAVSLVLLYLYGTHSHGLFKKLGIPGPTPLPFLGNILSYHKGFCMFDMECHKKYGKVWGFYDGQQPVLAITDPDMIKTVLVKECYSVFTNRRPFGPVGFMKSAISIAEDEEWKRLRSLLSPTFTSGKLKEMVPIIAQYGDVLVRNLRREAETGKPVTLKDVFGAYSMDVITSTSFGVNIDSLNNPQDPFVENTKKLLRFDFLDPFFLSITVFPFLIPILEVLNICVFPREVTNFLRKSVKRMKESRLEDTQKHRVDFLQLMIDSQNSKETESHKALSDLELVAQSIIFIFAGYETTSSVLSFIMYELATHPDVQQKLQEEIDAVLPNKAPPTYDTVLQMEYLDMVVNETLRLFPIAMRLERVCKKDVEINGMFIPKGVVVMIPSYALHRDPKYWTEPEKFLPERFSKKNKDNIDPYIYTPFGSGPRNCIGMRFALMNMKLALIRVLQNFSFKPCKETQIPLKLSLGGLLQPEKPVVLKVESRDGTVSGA
Sequence of Cytochrome P450 2C8 (P10632 whole entry): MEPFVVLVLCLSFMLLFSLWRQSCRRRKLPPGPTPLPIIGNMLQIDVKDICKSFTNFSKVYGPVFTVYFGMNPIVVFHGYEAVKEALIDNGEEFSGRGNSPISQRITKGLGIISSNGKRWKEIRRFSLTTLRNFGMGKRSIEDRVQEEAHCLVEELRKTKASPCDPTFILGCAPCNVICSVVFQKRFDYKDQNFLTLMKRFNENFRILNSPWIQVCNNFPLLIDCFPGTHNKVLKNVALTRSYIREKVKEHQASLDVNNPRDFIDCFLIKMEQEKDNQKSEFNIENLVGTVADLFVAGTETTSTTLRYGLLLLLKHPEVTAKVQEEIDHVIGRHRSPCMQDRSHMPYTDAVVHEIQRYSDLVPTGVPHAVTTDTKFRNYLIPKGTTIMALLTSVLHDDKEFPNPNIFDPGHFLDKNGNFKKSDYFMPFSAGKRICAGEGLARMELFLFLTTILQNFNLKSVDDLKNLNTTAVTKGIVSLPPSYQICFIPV
Sequence of NADPH oxidase 2 (P04839 whole entry): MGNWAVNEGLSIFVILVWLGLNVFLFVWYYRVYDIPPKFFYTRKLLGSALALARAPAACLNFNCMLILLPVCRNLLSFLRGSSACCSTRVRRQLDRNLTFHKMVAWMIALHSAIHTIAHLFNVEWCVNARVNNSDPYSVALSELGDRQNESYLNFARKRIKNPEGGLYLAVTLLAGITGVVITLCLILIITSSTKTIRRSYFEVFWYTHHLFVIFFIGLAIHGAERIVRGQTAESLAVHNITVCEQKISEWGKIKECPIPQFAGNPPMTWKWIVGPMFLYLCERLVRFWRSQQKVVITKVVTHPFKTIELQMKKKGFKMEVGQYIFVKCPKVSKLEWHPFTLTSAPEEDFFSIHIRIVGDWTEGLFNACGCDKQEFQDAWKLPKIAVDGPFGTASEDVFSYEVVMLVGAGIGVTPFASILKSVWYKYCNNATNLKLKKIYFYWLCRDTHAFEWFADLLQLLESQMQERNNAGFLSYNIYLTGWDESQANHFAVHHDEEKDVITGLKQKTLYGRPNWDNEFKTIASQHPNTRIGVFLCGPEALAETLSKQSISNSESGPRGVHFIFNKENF
Sequence of Xanthine dehydrogenase/oxidase (P47989 whole entry): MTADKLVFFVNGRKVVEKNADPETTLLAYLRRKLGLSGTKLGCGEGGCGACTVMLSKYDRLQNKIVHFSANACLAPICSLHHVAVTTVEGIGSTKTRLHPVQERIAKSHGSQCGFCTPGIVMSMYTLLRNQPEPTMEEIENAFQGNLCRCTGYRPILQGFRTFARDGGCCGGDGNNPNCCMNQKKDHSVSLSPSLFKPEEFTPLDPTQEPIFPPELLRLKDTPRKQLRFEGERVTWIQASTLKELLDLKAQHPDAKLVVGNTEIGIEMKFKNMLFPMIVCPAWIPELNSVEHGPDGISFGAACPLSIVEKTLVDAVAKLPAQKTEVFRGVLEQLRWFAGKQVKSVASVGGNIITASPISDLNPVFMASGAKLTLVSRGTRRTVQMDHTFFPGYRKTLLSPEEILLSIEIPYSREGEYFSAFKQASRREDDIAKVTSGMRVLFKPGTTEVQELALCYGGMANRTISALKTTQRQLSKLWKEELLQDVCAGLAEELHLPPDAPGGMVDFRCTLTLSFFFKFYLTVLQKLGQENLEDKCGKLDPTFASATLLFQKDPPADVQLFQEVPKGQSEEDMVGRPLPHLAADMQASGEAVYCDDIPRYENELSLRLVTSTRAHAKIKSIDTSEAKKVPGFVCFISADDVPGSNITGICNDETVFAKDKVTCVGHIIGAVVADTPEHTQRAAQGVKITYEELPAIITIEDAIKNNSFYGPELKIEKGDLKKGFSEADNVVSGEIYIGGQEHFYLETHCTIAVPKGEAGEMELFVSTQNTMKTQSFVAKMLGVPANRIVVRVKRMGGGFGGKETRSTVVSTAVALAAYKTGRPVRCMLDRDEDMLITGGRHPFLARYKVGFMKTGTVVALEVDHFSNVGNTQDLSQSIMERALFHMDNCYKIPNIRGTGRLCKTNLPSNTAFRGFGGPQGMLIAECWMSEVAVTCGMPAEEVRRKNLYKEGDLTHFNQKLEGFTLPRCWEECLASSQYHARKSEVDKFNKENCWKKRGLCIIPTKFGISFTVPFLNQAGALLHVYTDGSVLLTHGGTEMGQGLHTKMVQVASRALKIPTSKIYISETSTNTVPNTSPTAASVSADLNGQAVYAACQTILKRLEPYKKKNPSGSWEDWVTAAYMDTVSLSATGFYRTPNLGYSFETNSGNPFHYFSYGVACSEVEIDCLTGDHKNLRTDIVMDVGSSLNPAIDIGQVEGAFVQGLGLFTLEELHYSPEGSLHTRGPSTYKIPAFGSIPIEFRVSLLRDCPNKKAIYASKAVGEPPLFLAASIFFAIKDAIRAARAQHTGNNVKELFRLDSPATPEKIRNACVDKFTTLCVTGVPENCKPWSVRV

Row | Structure (SMILES) | microsomal CLint at 0.5 µM [1] | Ki (NADPH oxidase 4) | Cmax [2] | clearance [3] | CL/F [4] | Papp at 2 h, 10 µM [5] | Cmax [6] | half-life [7] | Vd [8] | microsomal CLint at 0.5 µM [9] | AUC(0-inf) [10] | AUC(0-inf) [11] | bioavailability [12] | Tmax [13] | half-life [14] | IC50 (Cytochrome P450 2C9) | IC50 (Cytochrome P450 2C19) | further results
1 | Cn1c(COc2ccc(F)cc2)c2c(=O)n(-c3ccccc3Cl)[nH]c2cc1=O | 49.3 µL/min/mg | 114 nM | 30400 ng/mL | 12.8 mL/min/kg | 48.7 mL/min/kg | 35.5 ×10⁻⁶ cm/s | 558 ng/mL | 3.03 h | 0.8 L/kg | 125 µL/min/mg | 6530 ng·h/mL | 3630 ng·h/mL | 28% | 1.17 h | 3.47 h | – | – | –
2 | COCCCn1c(CN(C)Cc2ccccc2)c2c(=O)n(-c3ccc(F)cc3Cl)[nH]c2cc1=O | 96.4 µL/min/mg | 165 nM | – | – | – | 39.9 ×10⁻⁶ cm/s | – | – | – | 248 µL/min/mg | – | – | – | – | – | 900 nM | 13000 nM | –
3 | O=c1c2c(COCc3ccccc3)n(Cc3cnccn3)c(=O)cc2[nH]n1-c1ccccc1Cl | 32.4 µL/min/mg | 95 nM | 36800 ng/mL | 5.5 mL/min/kg | 20 mL/min/kg | 78.6 ×10⁻⁶ cm/s | 6080 ng/mL | 2.38 h | 0.35 L/kg | 49.5 µL/min/mg | 15400 ng·h/mL | 8930 ng·h/mL | 29% | 0.25 h | 3.14 h | – | – | –
4 | O=c1c2c(CN3CCCC3)n(CCc3ccccn3)c(=O)cc2[nH]n1-c1ccc(F)cc1Cl | 45.4 µL/min/mg | 114 nM | 6190 ng/mL | 26.8 mL/min/kg | 73.2 mL/min/kg | 7.3 ×10⁻⁶ cm/s | 2830 ng/mL | 1.13 h | 1.49 L/kg | 62.3 µL/min/mg | 3130 ng·h/mL | 2430 ng·h/mL | 39% | 0.33 h | 3.3 h | – | – | –
5 | CN(Cc1c2c(=O)n(-c3ccccc3Cl)[nH]c2cc(=O)n1Cc1ccncc1)c1ccccc1 | 76.3 µL/min/mg | 151 nM | – | – | – | 4.6 ×10⁻⁶ cm/s | – | – | – | 78 µL/min/mg | – | – | – | – | – | 4100 nM | 6500 nM | IC50 (Cytochrome P450 3A4): 1100 nM; IC50 (Cytochrome P450 2C8): 3600 nM
6 | Cc1c2c(=O)n(-c3ccccc3)[nH]c2cc(=O)n1Cc1cccnc1 | – | 373 nM | – | – | – | 79.2 ×10⁻⁶ cm/s | 575 ng/mL | 1.2 h | – | 97.1 µL/min/mg | – | 417 ng·h/mL | 22% | 0.25 h | – | – | – | half-life [15]: 0.7 h; AUC(0-inf) [16]: 815 ng·h/mL; Ki (NADPH oxidase 2): 4720 nM; half-life [17]: 0.4 h; Cmax [18]: 271 ng/mL; Tmax [19]: 4.8 min; clearance [20]: 85.2 mL/min/kg; AUC(0-inf) [21]: 196 ng·h/mL; Vd [22]: 2.36 L/kg; Cmax [23]: 678 ng/mL; Ki [24]: > 30000 nM; bioavailability [25]: 87%; Tmax [26]: 0.5 h; QH (Rattus norvegicus): 55 mL/min/kg
